SMILES strings stand for the structures.

The target of one test is Prothrombin (Homo sapiens, UniProt P00734). In words: Binding affinity to F2a.
Test [1] can be described thus: Binding affinity to trypsin. Set-up: species or system Homo sapiens.
The target of a further test is Coagulation factor X (Homo sapiens, UniProt P00742). In words: Binding affinity to F10a.
The target in test [2] is Thrombin and coagulation factor VII (Homo sapiens) (UniProt P00734+P08709). Description: Selectivity for F7a/TF over F2a. The format is protein assay. Put shortly: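 FVIIa (7 nM) with soluble tissue factor (11 nM) was run in 1.5 mM EDTA. Thrombin (12.7 nM) was run in 1 mM EDTA with Tosyl-Gly-Pro-Lys-pNA at Km. Hydrolysis was followed at 405 nm, and apparent Ki came from a Morrison equation fit.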

For another test, the target named is T1, Coagulation factor VII (Homo sapiens, UniProt P08709).
T1 sequence (P08709 whole entry): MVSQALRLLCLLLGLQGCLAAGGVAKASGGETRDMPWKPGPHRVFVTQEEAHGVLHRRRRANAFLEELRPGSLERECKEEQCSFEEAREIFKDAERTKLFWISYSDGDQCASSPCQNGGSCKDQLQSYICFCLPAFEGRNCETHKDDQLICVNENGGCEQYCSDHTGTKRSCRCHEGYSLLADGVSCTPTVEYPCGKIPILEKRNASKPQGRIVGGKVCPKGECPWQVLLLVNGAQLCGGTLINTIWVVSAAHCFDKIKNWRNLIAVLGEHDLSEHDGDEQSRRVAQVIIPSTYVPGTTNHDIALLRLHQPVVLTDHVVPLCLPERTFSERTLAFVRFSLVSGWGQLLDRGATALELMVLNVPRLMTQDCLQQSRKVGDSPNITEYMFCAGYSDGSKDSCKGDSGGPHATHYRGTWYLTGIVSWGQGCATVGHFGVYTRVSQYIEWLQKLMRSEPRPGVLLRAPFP
Description: Binding affinity to F7a/TF complex. The format is protein-complex assay.

In test [3] the target is Coagulation factor VII/tissue factor (Homo sapiens) (UniProt P08709+P13726). In words: Selectivity for F7a/TF over trypsin. The format is protein-complex assay. Put shortly:
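Trypsin (10 nM) was tested without CaCl2, using Tosyl-Gly-Pro-Lys-pNA at Km. Readout was kinetic A405, and Ki was fitted with the Morrison tight-binding equation.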

The target in test [4] is Coagulation factor VII and X (Homo sapiens) (UniProt P00742+P08709). In words: Selectivity for F7a/TF over F10a. The format is protein assay. Put shortly: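 Reactions were started with pNA substrate at Km and read as A405 over time. Ki was fitted with the Morrison tight-binding equation.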

Sequence of Coagulation factor X (P00742 41-179 limits assumed): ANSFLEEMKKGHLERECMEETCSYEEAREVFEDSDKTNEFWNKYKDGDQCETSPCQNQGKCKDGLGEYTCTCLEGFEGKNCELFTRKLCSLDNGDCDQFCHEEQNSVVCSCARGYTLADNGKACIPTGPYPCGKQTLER
Sequence of Coagulation factor X (P00742 235-488 limits assumed): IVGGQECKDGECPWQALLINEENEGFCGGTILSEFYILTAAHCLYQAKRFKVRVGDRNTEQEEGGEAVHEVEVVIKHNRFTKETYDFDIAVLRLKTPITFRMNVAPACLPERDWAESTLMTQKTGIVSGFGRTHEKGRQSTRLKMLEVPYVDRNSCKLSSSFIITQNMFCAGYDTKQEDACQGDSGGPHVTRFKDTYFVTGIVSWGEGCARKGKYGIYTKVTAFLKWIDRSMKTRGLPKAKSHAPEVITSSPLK

Take `NC(=O)NCc1cccc(-c2cccc(-c3cc4c[nH]ccc-4n3)c2O)c1`: the results for the Ki (on Prothrombin; in test [1]; on Coagulation factor X) were 71500 nM, 46500 nM and 125000 nM, respectively.
For `O=C(NCc1cccc(-c2cccc(-c3cc4c[nH]ccc-4n3)c2O)c1)Nc1ccc(F)cc1F`, the Ratio Ki in test [2] was found to be 1200; in test [3] it was 1500; in test [4], 1700. This molecule returned a Ki at Coagulation factor VII of 100 nM.
The like results for `O=C(NCc1cccc(-c2cccc(-c3cc4c[nH]ccc-4n3)c2O)c1)Nc1ccc(F)cc1` were, in that order, 1360, 1360, 382 and 110 nM.
As for `O=C(NCc1cccc(-c2cccc(-c3cc4c[nH]ccc-4n3)c2O)c1)N1CCCC1`, the Ratio Ki in test [2] is 5; in test [3], 9; in test [4], 3. The molecule further showed a Ki at Coagulation factor VII of 17000 nM.
With `O=C(NCc1cccc(-c2cccc(-c3cc4c[nH]ccc-4n3)c2O)c1)Nc1ccccc1Cl`, the Ratio Ki in test [2], in test [3] and in test [4] was 2630 each time.
Consider `O=C(Cc1c(F)cccc1F)NCc1cccc(-c2cccc(-c3cc4c[nH]ccc-4n3)c2O)c1`, for which the Ratio Ki in test [2] is 16; in test [3] it was 16; in test [4] it was 10. This molecule displayed an inhibition constant Ki on Coagulation factor VII of 9500 nM.
For `O=C(NCc1cccc(-c2cccc(-c3cc4c[nH]ccc-4n3)c2O)c1)Nc1cccs1`, the Ratio Ki came out at 938 in test [2], 538 in test [3] and 600 in test [4].
Consider `O=C(NCc1cccc(-c2cccc(-c3cc4c[nH]ccc-4n3)c2O)c1)C(O)c1ccccc1` (configuration not stated), for which the Ratio Ki in test [2] was found to be 68; in test [3], 57; in test [4], 80. The molecule also registered a Ki at Coagulation factor VII of 850 nM.
The corresponding values for `COc1cccc(NC(=O)NCc2cccc(-c3cccc(-c4cc5c[nH]ccc-5n4)c3O)c2)c1` are 1500, 1500, 1600 and 100 nM.
Turning to `O=C(NCc1cccc(-c2cccc(-c3cc4c[nH]ccc-4n3)c2O)c1)C(CO)c1cccnc1` (configuration not stated), the Ratio Ki in test [2] came out at 107; in test [3], 34; in test [4], 149. For the same molecule, on Coagulation factor VII, the inhibition constant Ki amounted to 610 nM.
The like results for `CCCCCNC(=O)NCc1cccc(-c2cccc(-c3cc4c[nH]ccc-4n3)c2O)c1` were, in that order, 343, 181, 388 and 335 nM.
For `O=C(NCc1cccc(-c2cccc(-c3cc4c[nH]ccc-4n3)c2O)c1)N(O)Cc1ccccc1`, the Ratio Ki came to 750 in test [2], 375 in test [3] and 653 in test [4]. Further, the Ki at Coagulation factor VII came out at 72 nM.
The corresponding values for `O=C(NCc1cccc(-c2cccc(-c3cc4c[nH]ccc-4n3)c2O)c1)C(CO)c1ccccc1` (configuration not stated) are 470, 57, 136 and 220 nM.
For the molecule `O=C(NCc1cccc(-c2cccc(-c3cc4c[nH]ccc-4n3)c2O)c1)Nc1ccccc1F`, the Ratio Ki in test [2] amounted to 2460; in test [3], 2630; in test [4] it was 1930. For the same molecule, at Coagulation factor VII, the Ki came out at 57 nM.
With `COc1ccc(NC(=O)NCc2cccc(-c3cccc(-c4cc5c[nH]ccc-5n4)c3O)c2)c(OC)c1`, the Ratio Ki in test [2] worked out at 3180; in test [3] it was 5000; in test [4], 2640. Also, the affinity on Coagulation factor VII corresponds to a Ki of 28 nM.
The corresponding values for `CC(=O)c1cccc(NC(=O)NCc2cccc(-c3cccc(-c4cc5c[nH]ccc-5n4)c3O)c2)c1` are 2000, 2170, 2170 and 60 nM.
`CC(=O)c1ccc(NC(=O)NCc2cccc(-c3cccc(-c4cc5c[nH]ccc-5n4)c3O)c2)cc1`: the Ratio Ki in test [2] stood at 305; in test [3], 495; in test [4], 789.
As to `O=C(NCc1cccc(-c2cccc(-c3cc4c[nH]ccc-4n3)c2O)c1)Nc1c(F)cccc1F`, the Ratio Ki was 3940 in test [2], 2180 in test [3] and 2700 in test [4]. This molecule also gave a Ki on Coagulation factor VII of 33 nM.
The like results for `O=C(NCCc1ccccc1)NCc1cccc(-c2cccc(-c3cc4c[nH]ccc-4n3)c2O)c1` were, in that order, 174, 96, 417 and 270 nM.
Take `O=C(NCc1cccc(-c2cccc(-c3cc4c[nH]ccc-4n3)c2O)c1)Nc1ccc(C(=O)O)cc1`: the figures for the Ratio Ki in test [2], in test [3] and in test [4] were 2240, 1100 and 966, respectively. Besides, on Coagulation factor VII, the affinity corresponds to a Ki of 58 nM.
Turning to `O=C(Cc1ccccc1)NCc1cccc(-c2cccc(-c3cc4c[nH]ccc-4n3)c2O)c1`, the Ratio Ki in test [2] amounted to 24; in test [3] it was 26; in test [4], 46.
`COc1ccccc1NC(=O)NCc1cccc(-c2cccc(-c3cc4c[nH]ccc-4n3)c2O)c1`: the Ratio Ki is 3190 in test [2], 3190 in test [3] and 1720 in test [4]. At Coagulation factor VII, this molecule registered a Ki of 47 nM.
`O=C(NCc1cccc(-c2cccc(-c3cc4c[nH]ccc-4n3)c2O)c1)Nc1ccc(F)c(F)c1`: the Ratio Ki in test [2], in test [3] and in test [4] was 455 in each case. On Coagulation factor VII, this molecule came in with a Ki of 330 nM.
Molecule `N=C(N)c1ccc2[nH]c(-c3cccc(-c4cc(CNC(N)=O)ccc4O)c3O)nc2c1` gave a Ki in test [1] of 3600 nM.
Turning to `O=C(NCc1cccc(-c2cccc(-c3cc4c[nH]ccc-4n3)c2O)c1)Nc1cc(F)cc(F)c1`, the Ratio Ki in test [2], in test [3] and in test [4] was 181 throughout. Also, on Coagulation factor VII, the Ki came out at 830 nM.
Regarding `O=C(NCc1cccc(-c2cccc(-c3cc4c[nH]ccc-4n3)c2O)c1)Nc1cccnc1`, the Ratio Ki in test [2] was 968; in test [3] it was 935; in test [4], 635. Further, the Ki at Coagulation factor VII was 155 nM.
For `O=C(NCc1cccc(-c2cccc(-c3cc4c[nH]ccc-4n3)c2O)c1)Nc1ccccn1`, the figures for the Ratio Ki in test [2], in test [3] and in test [4] were 56, 56 and 67, respectively. This molecule displayed a Ki at Coagulation factor VII of 2700 nM.
Take `CN1CCN(C(=O)NCc2cccc(-c3cccc(-c4cc5c[nH]ccc-5n4)c3O)c2)CC1`: the Ratio Ki in test [2], in test [3] and in test [4] was 1 throughout. This molecule gave a Ki on Coagulation factor VII of 130000 nM.
Consider `O=C(NCc1cccc(-c2cccc(-c3cc4c[nH]ccc-4n3)c2O)c1)Nc1ccccc1`, for which the Ratio Ki is 2110 in test [2], 2030 in test [3] and 1010 in test [4]. At Coagulation factor VII, this molecule showed a Ki of 61.5 nM.
Turning to `O=C(NCCc1cccs1)NCc1cccc(-c2cccc(-c3cc4c[nH]ccc-4n3)c2O)c1`, the Ratio Ki was 169 in test [2], 120 in test [3] and 429 in test [4].
As for `COc1ccc(NC(=O)NCc2cccc(-c3cccc(-c4cc5c[nH]ccc-5n4)c3O)c2)cc1`, the results for the Ratio Ki in test [2], in test [3] and in test [4] were 1020, 1590 and 705, respectively. At Coagulation factor VII, affinity was put at a Ki of 88 nM.
The like results for `O=C(NCc1cccc(-c2cccc(-c3cc4c[nH]ccc-4n3)c2O)c1)Nc1cccc(F)c1` were, in that order, 1150, 1150, 923 and 130 nM.
With `O=C(NCc1cccc(-c2cccc(-c3cc4c[nH]ccc-4n3)c2O)c1)Nc1ccsc1`, the Ratio Ki in test [2] amounted to 769; in test [3], 1150; in test [4], 623.
